Hits are enriched below; roughly 11% of the tested compounds scored in any of these assays.
G6PDH counter = counter-screen for G6PDH assay hits: L. mesenteroides G6PDH inhibition | Purified L. mesenteroides G6PDH, diaphorase/resazurin coupled fluorescence, 45 min | actives 0.12% (n = 200,000) | inhibition, % at 5 µM
Lmaj promast = reduces viability of Leishmania major promastigotes. actives 9% (n = 200,000). inhibition, % at 10 µM. resazurin fluorescence viability;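 further: promastigotes grown with compound for 44 hours at 28 °C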
WT yeast gro inh = growth inhibition of WT yeast, mitochondrial fusion screen; AID 1362; mitochondrial fusion phenotypic screen, WT strain; actives 2.1% (n = 190,000); inhibition, % at 10 µM; in the data active means inhibition above about 58%; tested in S. cerevisiae
Diaphorase inh = counter-screen for diaphorase-based assays: diaphorase inhibitors and chemical oxidizers; inhibition, % at 20 µM; actives 0.69% (n = 190,000); diaphorase resazurin-to-resorufin fluorescence, NADH, 16 min; bacterial (C. kluyveri) enzyme, not human;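 active means primary screen inhibition at 20 µM above a set limit, cut at about 50% in these data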;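 further: plate controls were DMSO with full reaction for no effect and wells lacking NADH for full effect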
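Test system: Clostridium kluyveri diaphorase enzyme / Quantity: diaphorase at 0.14 U/mL in enzyme working solution / Incubation: 16-min room-temperature incubation before reading / Benchmarks: NADH-free wells as positive control, DMSO-only neutral wells / Signal: resorufin fluorescence 544/590 nm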
Diaphorase act = counter-screen for diaphorase-based assays: diaphorase activators and chemical reducers | Diaphorase/resazurin coupled assay, resorufin fluorescence, 16 min; stronger effect = higher value; 1 = vehicle wells, 0 = NADH-free wells | activation factor at 20 µM | actives 0.005% (n = 190,000);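 active means diaphorase activity raised at least twofold by the compound at 20 µM; inactive means activation factor below 2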
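test system = bacterial diaphorase enzyme (C. kluyveri) | quantity = enzyme 0.07 U/mL final | reagent = NADH substrate 0.114 mM plus resazurin dye 0.1 mM, final | incubation = 16 min enzyme reaction, ambient temperature | buffer or medium = HEPES pH 7.4 buffer with MgCl2 and Tween 20 | signal = fluorescence of resorufin, 544 nm excitation, 590 nm emission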
* marks the source's active call; other numbers are inactive results; . = no result shown. Unless noted, no stated cut-off is given here; in the data, active means inhibition above about 50%; inactive means the rest.

SMILES | G6PDH counter | Lmaj promast | WT yeast gro inh | Diaphorase inh | Diaphorase act
COc1ccc(OC)c(NC(=O)c2cccc(S(=O)(=O)N(Cc3ccccc3)c3ccccc3OC)c2)c1 | -12 | 96* | 11 | 19 | 0.8
Cc1cc(Br)ccc1SCC(=O)OCC(=O)N1CCN(C(=O)c2ccco2)CC1 | 7 | -6 | 7 | 13 | 0.9
CCC(c1nnnn1CCc1ccccc1)N(Cc1ccco1)Cc1cc2cc(C)cc(C)c2[nH]c1=O (centres undefined) | -2 | 90* | 17 | 26 | 0.7
NS(=O)(=O)c1ccc(CCNC(=O)Nc2ccc(Cl)c(Cl)c2)cc1 | 8 | 76* | 5 | 12 | 0.9
COc1ccc(N2C3=C(CC4=C2CCCC4=O)C(=O)CCC3)cc1 | 29 | 26 | 14 | 64* | 0.4
CCC1(C)Cc2sc3c(=O)[nH]c(=S)[nH]c3c2CO1 (centres undefined) | 9 | -1 | 7 | 84* | 0.2
CC1CCN(CC(=O)n2c3c(c4ccccc42)CCCC3)CC1 | 1 | 5 | 14 | 13 | 0.9
O=C(CC12CC3CC(CC(C3)C1)C2)NCc1ccncc1 | -1 | -1 | 10 | 15 | 0.8
O=C(/C=C/c1ccco1)Oc1cc(Br)cc(/C=N/NC(=O)c2ccccc2O)c1 | -21 | 99* | 23 | 17 | 0.8
CC1=C(C(=O)OCCOC(C)C)C(c2cccnc2)C2=C(CCCC2=O)N1 (centres undefined) | 1 | 23 | 7 | 18 | 0.8
CC1=CC(=C(C#N)c2nc3ccccc3s2)C=C(C)N1c1ccc(F)cc1 | -4 | 34 | 4 | 14 | 0.9
Fc1ccc(OCCCCCCN2CCCC2)cc1 | 1 | 95* | -12 | 1 | 1
CN(C)CCN(C)Cc1ccccc1Sc1cccc2ccccc12 | 2 | 100* | 50 | -8 | 1.1
O=C(COc1ccc(Br)cc1CNCCc1ccccc1)NCc1ccccc1 | 2 | 88* | 31 | -7 | 1.1
CCN1C(=O)N(c2ccc(Cl)cc2)C(C)=CC1(C)C | 6 | 7 | -7 | 14 | 0.9
CCCCCOc1ccc(Br)cc1CSC(=N)N | -3 | 100* | 65* | 2 | 1
Cc1cc(C)n(CCc2nc(-c3ccc(F)cc3)cs2)n1 | 18 | -9 | 7 | 8 | 0.9
CCN(CC)CCNc1nc2cc(OC)c(OC)cc2c2nc(-c3ccccc3)nn12 | 6 | 100* | 0 | 0 | 1
Cc1ccc2c(c1)c1c(n2C)C(C(N)=O)CCC1 (centres undefined) | -6 | -12 | -3 | 16 | 0.8
Cc1cccc(NC(=S)N2CCC(C(=O)c3ccc(F)cc3)CC2)c1C | -13 | -3 | 8 | 14 | 0.9
COc1ccc(C2CC(c3ccc(Cl)cc3)Nc3nc(NC(=O)c4ccco4)nn32)cc1 (centres undefined) | 4 | 12 | -9 | -4 | 1
Cc1ccccc1OCC(=O)N1CCCc2ccccc21 | 8 | 53* | -8 | 0 | 1
COc1cc(OC)c(-c2nnc3n(CCc4ccccc4)c(=O)c4ccccc4n23)cc1OC | -12 | 25 | 15 | 28 | 0.7
COc1ccc(C2CC(c3ccc(Br)cc3)=NN2C(=O)c2cccnc2)cc1 (centres undefined) | -7 | 14 | 64* | 22 | 0.8
O=C(c1ccc(S(=O)(=O)Cc2ccccc2Cl)c([N+](=O)[O-])c1)N1CCN(c2ccccn2)CC1 | 7 | 89* | 20 | 9 | 0.9
SMILES | G6PDH counter | Lmaj promast | WT yeast gro inh | Diaphorase inh | Diaphorase act
CC(C)Cn1c(N)c(C(=O)NCC2CCCO2)c2nc3ccccc3nc21 (centres undefined) | 35 | 59* | 60* | 24 | 0.8
CNC(=S)N1N=C(c2ccc(C)cc2)CC1c1ccc(Br)cc1 (centres undefined) | -6 | 100* | 58* | 10 | 0.9
CCOC(=O)c1c(NC(=O)C2CCCN(S(=O)(=O)c3ccccc3)C2)sc2c1CCCC2 (centres undefined) | -13 | 81* | 2 | 15 | 0.9
O=S(=O)(c1ccc(Br)s1)N1CCN(Cc2ccc3c(c2)OCO3)CC1 | 4 | 32 | 61* | 20 | 0.8
O=[N+]([O-])c1cccnc1N1CCC(c2cc(-c3ccc(Cl)cc3)n[nH]2)CC1 | 2 | 17 | 72* | 18 | 0.8
CC(=O)Nc1ccc(-c2nnc(SCc3c(C)cc(C)cc3C)n2C)cc1 | 2 | 76* | 17 | -1 | 1
CCOc1cc(/C=N\NC(=O)Cn2nnc3ccccc32)ccc1O | 9 | 13 | -9 | -5 | 1.1
Cc1ccc(NCc2nnc(SCC(=O)c3ccccc3)n2Cc2ccco2)c(C)c1 | 4 | 18 | 9 | 24 | 0.8
Cc1[nH]c2ccccc2c1CCN(Cc1cccnc1)C(=S)Nc1cccc(F)c1 | 3 | 100* | -38 | -4 | 1
NC(=O)/C=C\C(=O)Nc1cccc(C(F)(F)F)c1 | 6 | 96* | 24 | 14 | 0.9
CCCCSC(=S)NC1CCS(=O)(=O)C1 (centres undefined) | 9 | 95* | -14 | 18 | 0.8
COc1ccc(/C=C/C(=O)c2ccccc2)cc1COc1ccccc1F | 4 | 62* | 43 | -6 | 1.1
COCCN=c1scc(-c2ccccc2)n1/N=C/c1c[nH]c2ccccc12 | -16 | 13 | 79* | 20 | 0.8
Cc1ccc2c(c1)nnn2C1CCN(C(=O)C2CCCCC2)CC1 | 10 | -9 | 12 | 8 | 0.9
O=C(Nc1ccc2c(c1)OCO2)C1CCN(C(=O)CSc2ncnc3ccccc23)CC1 | 2 | 79* | . | 19 | 0.8
COc1ccc(CN2CCN(C(=O)c3ccc4nc(N5CCOCC5)sc4c3)CC2)c(OC)c1OC | 8 | 6 | 16 | 14 | 0.9
CCC(c1nnnn1CCc1ccccc1)N(Cc1ccco1)Cc1cc2c(C)ccc(C)c2[nH]c1=O (centres undefined) | 8 | 87* | 6 | 39 | 0.6
CCOC(=O)C1(Cc2ccccc2C(F)(F)F)CCN(C(C)CSC)CC1 (centres undefined) | 10 | 76* | -6 | 1 | 1
Cc1ccc(-n2c(C)cc(C(=O)CN3CCCCC3)c2C)cc1 | 1 | 86* | -9 | -2 | 1
N#CCCN(Cc1cccnc1)C(=O)Nc1cccc(Cl)c1 | 0 | -2 | -12 | 17 | 0.8
Oc1c(Cl)cc(Cl)c2cccnc12 | 30 | 96* | 55 | 44 | 0.6
CC(=O)Nc1ccc(SC(C)C(=O)NC(N)=O)cc1 (centres undefined) | -3 | -8 | 7 | 9 | 0.9
COc1cc(-c2ccc(NC(=O)CN3CCCCC3)c(OC)c2)ccc1NC(=O)CN1CCCCC1 | . | -3 | . | . | .
COCc1nnc(NC(=O)c2ccc(S(=O)(=O)N3CCCc4ccccc43)cc2)o1 | 4 | 1 | 5 | 5 | 0.9
CC(C)n1c(-c2ccc(N(C)C)cc2)nc2ccccc21 | 14 | 50* | 20 | 24 | 0.8
CCN(Cc1cc2ccccc2[nH]c1=O)S(=O)(=O)c1ccccc1 | -6 | 3 | -13 | 22 | 0.8
CCOc1ccc(-n2c(SCc3cc(=O)oc4cc(C)ccc34)nnc2-c2cccnc2)cc1 | -23 | 19 | -16 | 16 | 0.8
CC1CCCN(CCOCCOc2ccc(Br)cc2Cl)C1 (centres undefined) | 3 | 97* | 40 | 17 | 0.8
COc1ccc(CNC(=O)NC2CCCCC2)cc1 | 7 | 12 | -7 | 3 | 1

Bioassay records as filed in PubChem.
